Results published in ChEMBL document CHEMBL1250528 (J Med Chem, 2010).
Values belong to the compound of their own block, whether it stands above or below them.

How the values were obtained:
[1] = Permeability of the compound in human Caco-2 cells; format: ADME, cell-based; conditions: read-out: permeability
[2] = Oral bioavailability in BALB/c mouse at 10 mg/kg; format: ADME, organism-based; conditions: in vivo
How it was run: (§1)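 Male BALB/c mice (20-25 g), fasted overnight. IV bolus 5 mg/kg in 20% NMP/35% PEG 400/10% PG/35% water; oral gavage 10 mg/kg in PEG 400. Retro-orbital blood at 0.05 (iv only), 0.25, 0.5, 1, 3, 6, 8 and 24 h; three mice per time point, giving a composite profile. Plasma analysed by LC/MS/MS.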

[3] = Cmax in BALB/c mouse at 5 mg/kg, iv and 10 mg/kg, po; format: ADME, organism-based; conditions: in vivo; how it was run: as §1
[4] = system: Hepatocyte; assay: Metabolic stability in human hepatocytes assessed as metabolic rate per million cells; format: ADME, cell-based
[5] = Tmax in BALB/c mouse at 5 mg/kg, iv and 10 mg/kg, po; format: ADME, organism-based; conditions: in vivo; how it was run: as §1
[6] = Half life in BALB/c mouse at 5 mg/kg, iv and 10 mg/kg, po; format: ADME, organism-based; conditions: in vivo; how it was run: as §1
[7] = Mean residence time in BALB/c mouse at 5 mg/kg, iv and 10 mg/kg, po; format: ADME, organism-based; conditions: in vivo; how it was run: as §1
[8] = Clearance in BALB/c mouse at 5 mg/kg, iv and 10 mg/kg, po; format: ADME, organism-based; conditions: in vivo; how it was run: as §1
[9] = Volume of distribution at steady state in BALB/c mouse at 5 mg/kg, iv and 10 mg/kg, po; format: ADME, organism-based; conditions: in vivo, read-out: Vdss; how it was run: as §1
[10] = AUC (0 to 8 hrs) in BALB/c mouse at 5 mg/kg, iv and 10 mg/kg, po; format: ADME, organism-based; conditions: plasma; how it was run: as §1
[11] = Oral bioavailability in Sprague-Dawley rat at 10 mg/kg; format: ADME, organism-based; conditions: in vivo
How it was run: (§2)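 Male Sprague-Dawley rats (250-300 g), fasted overnight. IV bolus 2.5 mg/kg in 25% NMP/33% PEG 400/9% PG/33% water; oral gavage 10 mg/kg in PEG 400. Blood sampled at 0.05 (iv only), 0.25, 0.5, 1, 3, 6, 8 and 24 h post dose; composite profile. Plasma stored at -20 °C, then analysed by LC/MS/MS.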

[12] = Cmax in Sprague-Dawley rat at 2.5 mg/kg, iv and 10 mg/kg, po; format: ADME, organism-based; conditions: in vivo; how it was run: as §2
[13] = Tmax in Sprague-Dawley rat at 2.5 mg/kg, iv and 10 mg/kg, po; format: ADME, organism-based; conditions: in vivo; how it was run: as §2
[14] = Half life in Sprague-Dawley rat at 2.5 mg/kg, iv and 10 mg/kg, po; format: ADME, organism-based; conditions: in vivo; how it was run: as §2
[15] = Mean residence time in Sprague-Dawley rat at 2.5 mg/kg, iv and 10 mg/kg, po; format: ADME, organism-based; conditions: in vivo; how it was run: as §2
[16] = Clearance in Sprague-Dawley rat at 2.5 mg/kg, iv and 10 mg/kg, po; format: ADME, organism-based; conditions: in vivo; how it was run: as §2
[17] = Volume of distribution at steady state in Sprague-Dawley rat at 2.5 mg/kg, iv and 10 mg/kg, po; format: ADME, organism-based; conditions: in vivo, read-out: Vdss; how it was run: as §2
[18] = AUC (0 to 24 hrs) in Sprague-Dawley rat at 2.5 mg/kg, iv and 10 mg/kg, po; format: ADME, organism-based; conditions: plasma; how it was run: as §2
[19] = Metabolic stability in mouse liver microsomes assessed as metabolic rate; format: ADME, Microsome
[20] = system: Liver microsomes; assay: Metabolic stability in rat liver microsomes assessed as metabolic rate; format: ADME, Microsome
[21] = system: Liver microsomes; assay: Metabolic stability in human liver microsomes assessed as metabolic rate; format: ADME, Microsome
[22] = Metabolic stability in mouse hepatocytes assessed as metabolic rate per million cells; format: ADME, cell-based, Hepatocyte
[23] = system: Hepatocyte; assay: Metabolic stability in rat hepatocytes assessed as metabolic rate per million cells; format: ADME, cell-based

- Papp [1]: 0.5 ×10⁻⁶ cm/s
Structure (SMILES): CCNC(=O)c1cn2ncnc(Nc3cc(C(=O)NOC)ccc3C)c2c1C

- bioavailability [2]: 90%
- Cmax [3]: 15.3 µM
- Papp [1]: 9.1 ×10⁻⁶ cm/s
- Stability [4]: 0.015 nmol/min/million cells
- Tmax [5]: 1 h
- half-life [6]: 2.6 h
- MRT [7]: 3.3 h
- clearance [8]: 4.4 mL/min/kg
- Vd [9]: 0.9 L/kg
- AUC(0-t) [10]: 75.5 µM·h
- bioavailability [11]: 60%
- Cmax [12]: 7 µM
- Tmax [13]: 1.5 h
- half-life [14]: 4 h
- MRT [15]: 3.4 h
- clearance [16]: 5.4 mL/min/kg
- Vd [17]: 1.1 L/kg
- AUC(0-t) [18]: 45.4 µM·h
- Stability [19]: 0.011 nmol/min/mg
- Stability [20]: 0.008 nmol/min/mg
- Stability [21]: 0.013 nmol/min/mg
- Stability [22]: 0.006 nmol/min/million cells
- Stability [23]: 0.015 nmol/min/million cells
Structure (SMILES): CCCNC(=O)c1cn2ncnc(Nc3cc(C(=O)NC4CC4)ccc3C)c2c1C [BMS-582949]
